# Source: PubChem BioAssay (several laboratories)
# SIAE primary: human SIAE inhibition, primary screen | Q9HAT2 | SIAE FP-Rh probe binding, fluorescence polarization | inhibition, % at 9.66 µM | 370,000 tested, 0.69% active | AID 1053197;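 active = inhibition above a cutoff: mean of compounds within the control limits plus 3 SD of those, cut at about 17% in these data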
# HTRA1 inh: HTRA1 (human) protease inhibition; Q92743; recombinant HTRA1, FP-rhodamine activity-based probe, fluorescence polarization; inhibition, % at 5.96 µM; 340,000 tested, 0.5% active; in the data active = inhibition above about 36%
# GASC-1 inh: human JMJD2C demethylase inhibition. GST-JMJD2C(1-420) H3K9me3 demethylation, DELFIA europium. AID 2099. 330,000 tested, 0.069% active. inhibition, % at 2.35 µM;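 active = more than half of a compound's replicate wells show inhibition beyond 50%, single wells judged on their own value; inconclusive = some, but no more than half, of replicates pass 50% inhibition; inactive = no replicate passes 50% inhibition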;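 also: signal counts dimethyl H3K9 product captured on neutravidin plate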
# Target sequence (Q9H3R0 1-420 limits assumed): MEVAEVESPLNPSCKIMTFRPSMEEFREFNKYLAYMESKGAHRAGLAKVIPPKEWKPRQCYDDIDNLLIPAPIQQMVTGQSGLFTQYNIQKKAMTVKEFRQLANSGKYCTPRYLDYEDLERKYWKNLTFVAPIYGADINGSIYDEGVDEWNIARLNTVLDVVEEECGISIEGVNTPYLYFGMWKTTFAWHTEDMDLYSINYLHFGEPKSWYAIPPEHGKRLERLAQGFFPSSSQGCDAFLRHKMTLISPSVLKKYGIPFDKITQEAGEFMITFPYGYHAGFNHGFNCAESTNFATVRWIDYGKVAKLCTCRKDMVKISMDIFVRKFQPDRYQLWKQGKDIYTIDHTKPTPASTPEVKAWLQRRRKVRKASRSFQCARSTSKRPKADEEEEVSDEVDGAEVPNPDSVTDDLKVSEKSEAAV
# mABHD4 FP: inhibitors of mouse ABHD4. Q8VD66. purified mABHD4, FP-Rh probe fluorescence polarization. inhibition, % at 8.92 µM. 370,000 tested, 0.54% active;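 active = inhibition exceeding the mean over every tested compound plus 3 SD, cut at about 30% in these data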
#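 system = mouse ABHD4 enzyme, wild type | medium = HEPES pH 7.0, NaCl, Pluronic buffer | also added = FP-Rh probe | incubation = Enzyme–compound pre-incubation 45 min, then probe 60 min, both 25 °C | technique = fluorescence polarization, excitation 525 nm, emission 598 nm, BODIPY TMR filters | controls = S159A mutant high control, sample median low control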
# PRMT1 inh: PRMT1 (human) inhibition, primary screen; inhibition, % at 2.79 µM; recombinant PRMT1, activity-based probe fluorescence polarization; AID 652257; Q99873; 370,000 tested, 1.3% active;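 active = inhibition above about 21% made by adding two undisclosed values, limit read from the data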
# PRMT1 inh conf: PRMT1 (human) inhibition, FP confirmation; recombinant His-PRMT1, activity-based probe fluorescence polarization; inhibition, % at 2.79 µM; shares compounds with PRMT1 inh; 3,300 tested, 42% active;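 active = mean inhibition across replicates above the hit cutoff derived for the earlier primary screen, cut at about 22% in these data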
# Numbers stand for hits; . = inactive; ? = inconclusive; / = not tested or not shown. Rows were chosen to be rich in hits. Some 2.4% of all compounds tested hit in one or more screens of this group.
SMILES,SIAE primary,HTRA1 inh,GASC-1 inh,mABHD4 FP,PRMT1 inh,PRMT1 inh conf
Oc1ccc2ccccc2c1C=Nn1c(-c2n[nH]c3c2CCC3)n[nH]c1=S,.,/,/,.,32.3,.
COC(=O)c1ccc2c(=O)n(CCN3CCOCC3)c(SCC(=O)Nc3ccccc3Cl)nc2c1,.,.,.,.,26.5,47.7
COCCn1c(SCCN2CCOCC2)nc2c1c(=O)[nH]c(=O)n2C,.,.,.,.,38,40
O=C(C[C@@H]1CC[C@@H]2[C@H](COC[C@H](O)CN2CCC(F)(F)F)O1)NCc1ccc2c(c1)OCO2,.,/,/,.,.,/
CCC1CCC(NC2CCCCNC2=O)CC1 (stereo unspecified),.,.,.,.,.,/
C[C@H]1[C@@H](OC(=O)Oc2ccc([N+](=O)[O-])cc2)CC[C@@]23CCCN2C(=O)CCC[C@@H]13,.,/,/,.,.,/
O=C(CNC(=O)c1cccs1)c1ccc([N+](=O)[O-])cc1,.,.,.,.,.,/
CCC(C)(C)C1CCC(=NNc2nc3ccccc3[nH]2)CC1 (stereo unspecified),.,.,.,.,.,/
S=c1[nH]nc(COc2ccccc2)n1/N=C/C=C/c1ccco1,.,/,.,.,33,.
COc1cccc(=O)c2c(C)n(CC(=O)c3ccccc3)c(C)c12,.,.,.,.,35.8,.
COC(=O)c1ccc(-n2c(C)cc(C(=O)CSc3ccc(NC(C)=O)cc3)c2C)cc1,.,.,.,.,50,30
COc1ccc(NC(=S)NCCN2CCC(C)CC2)cc1Cl,.,.,.,.,48.0,46.2
CCOc1ccc2[nH]c(=O)c(C(c3nnnn3Cc3ccco3)N3CCN(C)CC3)cc2c1 (stereo unspecified),.,.,.,.,.,/
CCOC(=O)c1cc(N2CCCCC2)nc2ccccc12,.,.,/,.,.,/
COC(=O)C(CC(=O)c1ccc(C)cc1)n1cccn1 (stereo unspecified),.,.,.,.,.,/
O=C(Cc1ccccc1)NCC(=O)OCC(=O)c1ccc([N+](=O)[O-])cc1,.,.,.,.,76.4,67.4
Cc1ccc(Cn2cc(CN(C3CC3)S(=O)(=O)c3ccccc3Br)nn2)cc1,.,/,/,.,.,/
N#Cc1cc2c([nH]c1=S)CCCCCC2,.,.,.,.,26,.
O=C1c2ccccc2C(c2nnnn2-c2ccc3c(c2)OCCO3)N1Cc1cccc(F)c1 (stereo unspecified),.,/,/,.,.,/
O=C(Cn1sc2ccccc2c1=O)Nc1ccc(Br)cc1,.,.,/,.,93,81
O=C(Nc1ccccc1Oc1ccccc1)NC1CCCCN(Cc2ccc(Cl)cc2)C1=O (stereo unspecified),.,/,/,.,.,/
COc1ccc(OC)c(/C=N/NC(=O)c2cc(-c3ccc(C)o3)nc3ccccc23)c1,.,.,.,.,30,.
O=C(C1CCCO1)N1CCN(C2=Nc3ccccc3Sc3ccccc32)CC1 (stereo unspecified),.,/,/,.,.,/
CSc1nc(NCCOCCO)c2sc3nc(-c4ccco4)c4c(c3c2n1)CCC4,.,.,.,.,41.3,24.2
O=C(OC12CCCN(C1)/C(=C/c1ccncc1)C2)c1ccco1 (stereo unspecified),.,/,/,.,.,/
SMILES,SIAE primary,HTRA1 inh,GASC-1 inh,mABHD4 FP,PRMT1 inh,PRMT1 inh conf
Cc1ccc(NC(=O)c2cc(-c3ccc(C)o3)nc3ccccc23)cc1,.,.,.,.,49,25
COC(=O)[C@H](CC1(c2cn(S(=O)(=O)CC[Si](C)(C)C)c3ccccc23)C(=O)Nc2ccccc21)NC(=O)OC(C)(C)C (stereo partly specified),.,/,/,.,.,/
FC(F)(F)c1cc(Cl)c2nc(-c3ccco3)c(Cc3ccccc3C(F)(F)F)n2c1,.,/,/,.,47.1,.
O=C1C=CC(=O)N1c1cccc(-c2ccccc2)c1,.,.,.,.,91,94
O=C(CN1C(=O)C2CC=CCC2C1=O)Nc1ccc(Br)cc1 (stereo unspecified),.,.,.,.,.,/
CCn1c(SCC(=O)Nc2ccc3c(c2)c2ccccc2n3CC)nnc1-c1ccco1,.,.,.,.,43.2,25.8
COc1ccc(-c2[nH]c(-c3ccccc3)nc2SCC(=O)NC2CCCC2)cc1,.,.,.,.,.,/
COc1ccc(NC(=O)C2=CC(c3ccc(OC)cc3)=NS(=O)(=O)N2C)cc1,.,.,.,.,.,/
COc1cc2cc(CN(Cc3ccc4c(c3)OCO4)C(=O)c3ccco3)c(=O)[nH]c2cc1OC,.,.,.,.,44.9,.
COc1cc(/C=C2\S/C(=N/S(=O)(=O)c3ccc(C)cc3)NC2=O)c([N+](=O)[O-])cc1OC,.,.,.,.,27,.
COc1cccc(/C=N/N2C(=O)CSC2=S)c1O,.,.,.,.,38,53
O=C(CSc1nc2nc(-c3cccs3)cc(C(F)(F)F)c2c(=O)[nH]1)C(F)(F)F,.,.,.,.,58,84
Cc1ccccc1CN1CCCCC(NC(=O)Nc2cccc(F)c2)C1=O (stereo unspecified),.,/,/,.,.,/
C/C(=N\N1C(=O)CSC1=S)c1ccc(Br)cc1,.,.,.,.,31,32
Cc1ccc(Nc2c(-c3ccc(C)o3)nc3cnccn23)cc1,.,.,.,.,57.8,.
CCC(CC)c1nnc(NC(=O)c2cc(C(=O)OC)cc([N+](=O)[O-])c2)s1,.,.,.,.,29,.
O=C(CSc1nc2nc(-c3cccs3)cc(C(F)(F)F)c2c(=O)[nH]1)NCc1ccco1,.,.,.,.,30,.
COc1cccc(C(=O)NN=C2CCCC2)c1,.,.,.,.,.,/
O=C(C1CCC1)n1ccc2ccc(-c3ccc4ccn(Cc5ccccc5)c4c3)cc21,.,/,/,.,.,/
O=C(Cn1sc2ccccc2c1=O)Nc1ccc(Cl)cc1,.,.,/,.,90,90
O=C(CC1SC(=O)NC1=O)Nc1ccc(Cl)cc1 (stereo unspecified),.,.,.,.,40.1,39.1
CCN(Cc1cn(Cc2ccccc2)nn1)S(=O)(=O)c1ccc(F)cc1Br,.,/,/,.,.,/
O=C(/C=C/c1ccco1)Nc1cc(Cl)ccc1C(=O)O,.,.,.,.,25,.
O=C1CSc2ccc(C(=O)N3CCCC(C(=O)N4CCN(c5ccc(F)cc5)CC4)C3)cc2N1 (stereo unspecified),.,/,/,.,.,/
COc1ccc(C2NC(=S)N3C(c4ccc(OC)cc4)NC(=S)N23)cc1 (stereo unspecified),.,.,.,.,46,.
Cc1ccc(-c2c(NC(=O)Nc3ccccc3)nc3ncccn23)cc1,.,/,/,.,.,/
CCOc1ccc(-n2c(SCC(=O)Nc3ccc4cn[nH]c4c3)nnc2-c2ccc(C(C)(C)C)cc2)cc1,.,/,/,.,.,/
